In test [1] the target is T1, FPR R190/N192 (Homo sapiens, UniProt P21462).
T1 sequence (P21462 1-350): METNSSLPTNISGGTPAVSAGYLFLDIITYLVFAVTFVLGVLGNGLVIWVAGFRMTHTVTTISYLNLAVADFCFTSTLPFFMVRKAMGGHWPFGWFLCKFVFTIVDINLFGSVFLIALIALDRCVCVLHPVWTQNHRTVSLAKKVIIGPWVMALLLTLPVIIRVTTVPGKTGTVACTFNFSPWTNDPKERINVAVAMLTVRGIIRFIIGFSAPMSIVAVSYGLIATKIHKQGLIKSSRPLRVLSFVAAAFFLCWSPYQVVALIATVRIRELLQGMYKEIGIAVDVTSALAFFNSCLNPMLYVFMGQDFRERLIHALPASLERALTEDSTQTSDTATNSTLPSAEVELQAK
The test can be described thus: FACScan analysis of ligand binding.

Test [2] deals with T2, FPR R190/K192 (Homo sapiens, UniProt P21462, N192K).
T2 sequence (P21462 1-350 N192K): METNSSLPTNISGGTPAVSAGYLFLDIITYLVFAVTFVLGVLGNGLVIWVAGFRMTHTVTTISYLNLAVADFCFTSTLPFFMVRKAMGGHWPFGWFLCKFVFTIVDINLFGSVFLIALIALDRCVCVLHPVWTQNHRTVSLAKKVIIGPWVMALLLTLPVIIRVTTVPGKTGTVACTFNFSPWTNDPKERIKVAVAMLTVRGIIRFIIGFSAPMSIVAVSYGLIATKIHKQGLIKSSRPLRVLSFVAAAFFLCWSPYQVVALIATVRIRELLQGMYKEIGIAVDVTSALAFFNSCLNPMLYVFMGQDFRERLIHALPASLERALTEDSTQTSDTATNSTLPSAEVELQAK
The test can be described thus: FACScan analysis of ligand binding.

The target of test [3] is T3, FPR W190/N192 (Homo sapiens, UniProt P21462, R190W).
T3 sequence (P21462 1-350 R190W): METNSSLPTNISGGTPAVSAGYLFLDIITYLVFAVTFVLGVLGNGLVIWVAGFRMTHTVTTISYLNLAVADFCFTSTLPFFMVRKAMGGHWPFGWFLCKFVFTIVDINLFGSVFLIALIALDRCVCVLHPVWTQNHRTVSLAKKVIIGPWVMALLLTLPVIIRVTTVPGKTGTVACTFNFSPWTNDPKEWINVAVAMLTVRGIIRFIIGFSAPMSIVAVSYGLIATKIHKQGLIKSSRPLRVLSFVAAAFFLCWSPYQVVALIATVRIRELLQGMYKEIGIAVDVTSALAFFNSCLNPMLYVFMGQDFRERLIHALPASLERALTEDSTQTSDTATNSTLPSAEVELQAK
The test can be described thus: FACScan analysis of ligand binding.

The target in test [4] is T1, FPR R190/N192. As to the kind of experiment: Downregulation of surface FPR in CHO S cells. It is filed as cell-based. The essentials: (§1)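 CHO S cells expressing the FPR variant were exposed to test compound (0.4% DMSO) in CHO-S-SFMII for 1 h at 37 °C. They were washed twice with cold phosphate buffer, then labeled 1 h at 4 °C with 50 nM formyl-Nle-Leu-Phe-Nle-Tyr-Lys-FITC in pH 7.4 buffer with Mg++, Ca++ and 5% FBS. Mean fluorescence was measured by FACScan, minus non-expressing cells.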

The target of test [5] is T2, FPR R190/K192. As to the kind of experiment: Downregulation of surface FPR in CHO S cells. It is filed as cell-based. The essentials:
as §1

Test [6] addresses T3, FPR W190/N192. As to the kind of experiment: Downregulation of surface FPR in CHO S cells. It is filed as cell-based. The method in brief:
as §1

Test [7] has as its target T4, FPR R190/N192 (Homo sapiens, UniProt P21462).
T4 chain: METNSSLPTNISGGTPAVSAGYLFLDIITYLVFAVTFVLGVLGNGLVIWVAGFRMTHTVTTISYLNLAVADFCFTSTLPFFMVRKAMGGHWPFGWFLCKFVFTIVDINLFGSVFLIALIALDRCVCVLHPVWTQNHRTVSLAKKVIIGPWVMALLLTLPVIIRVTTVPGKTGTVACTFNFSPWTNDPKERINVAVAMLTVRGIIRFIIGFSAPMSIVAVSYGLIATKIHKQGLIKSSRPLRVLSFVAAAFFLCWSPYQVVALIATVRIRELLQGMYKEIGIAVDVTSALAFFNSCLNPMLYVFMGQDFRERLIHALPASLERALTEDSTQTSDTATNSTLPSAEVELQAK
The test can be described thus: FACS competition with formyl-Nle-Leu-Phe-Nle-Tyr-Lys-FITC.

For test [8], the target named is T5, FPR W190/N192 (Homo sapiens, UniProt P21462).
T5 chain: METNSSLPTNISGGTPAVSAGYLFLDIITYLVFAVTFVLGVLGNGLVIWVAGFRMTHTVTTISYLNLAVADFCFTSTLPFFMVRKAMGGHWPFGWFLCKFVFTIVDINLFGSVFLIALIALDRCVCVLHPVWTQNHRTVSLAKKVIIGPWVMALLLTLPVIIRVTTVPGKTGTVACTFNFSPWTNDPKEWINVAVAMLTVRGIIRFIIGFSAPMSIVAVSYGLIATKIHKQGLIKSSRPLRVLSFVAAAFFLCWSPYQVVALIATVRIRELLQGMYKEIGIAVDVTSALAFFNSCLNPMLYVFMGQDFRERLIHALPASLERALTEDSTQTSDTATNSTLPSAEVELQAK
The test is described as above.

Square brackets hold non-standard residues; d marks the D form. Ends that are not written are not given here. * marks the point of attachment. Nle = CCCC[C@H](N)C(=O)O; For = O=C*

With Ac-WEDWVGWI-NH2, the Ki came out at 1.3 ± 0.2 µM at FPR R190/N192 [1] (Ki for binding of peptides to R190/N192 FPR, ± SEM, vs 0.38 nM formyl-Nle-Leu-Phe-Nle-Tyr-Lys-FITC, 4 °C, 60 min); 1.3 ± 0.3 µM on FPR R190/K192 [2] (Ki for binding of peptides to R190/K192 FPR, ± SEM, vs 0.38 nM formyl-Nle-Leu-Phe-Nle-Tyr-Lys-FITC, 4 °C, 60 min); 2.6 ± 0.4 µM on FPR W190/N192 [3]. At FPR R190/N192 [4] (25 μM peptide, data not shown), the “Inhibition of the downregulation with 300 nM formyl-Nle-Leu-Phe, R190/N192” value was around 50%. On FPR R190/K192 [5] (25 μM peptide, data not shown), the “Inhibition of the downregulation with 300 nM formyl-Nle-Leu-Phe, R190/K192” value is on record as around 50%. In addition, the “Inhibition of the downregulation with 300 nM formyl-Nle-Leu-Phe, W190/N192” value at FPR W190/N192 [6] (25 μM peptide, data not shown) is listed as around 50%.
In the case of Ac-WEDAVGWI-NH2, the “Binding relative to WEDWVGWI, R190/N192” value on FPR R190/N192 [1] (fold weaker) is given as “more than 10 fold”. In addition, the “Binding relative to WEDWVGWI, R190/K192” value at FPR R190/K192 [2] (fold weaker) is “more than 10 fold”. Further, the “Binding relative to WEDWVGWI, W190/N192” value on FPR W190/N192 [3] (fold weaker) was “more than 10 fold”.
Take formyl-NleNleWED: the “Downregulation of surface receptor, R190/N192” value on FPR R190/N192 [4] (concentrations up to 50 μM) is given as “very little downregulation”. Further, the “Downregulation of surface receptor, R190/K192” value on FPR R190/K192 [5] (concentrations up to 50 μM) is given as “very little downregulation”. Also, on FPR W190/N192 [6] (concentrations up to 50 μM), the “Downregulation of surface receptor, W190/N192” value is recorded as “very little downregulation”.

B1: formyl-NleNleWEDWVGWI (peptide)
chain: For-[Nle][Nle]WEDWVGWI
In the test with FPR R190/N192 [7], B1 showed a Ki of 0.48 µM.

B2: WEDWVGWI (FIV GP-36 peptide) (peptide)
chain: Ac-WEDWVGWI-NH2
B2: affinity with FPR R190/N192 [7] was put at a Ki of 1.3 µM.

B3: formyl-NleNleWEDWVGWI (peptide)
chain: For-[Nle][Nle]WEDWVGWI
Consider B3, for which the affinity with FPR W190/N192 [8] corresponds to a Ki of 1 µM.

The values above are taken from paper PMC2094211 (Biochimica et Biophysica Acta. Molecular Basis of Disease, 2007).
